Assay results published in paper PMC12709667 (Journal of Clinical Pharmacology, 2025).

How the values were obtained:
UGT1A3 = molecular target: T1, UGT1A3 (Homo sapiens, UniProt P35503); assay: Phase 2 enzyme substrate assessment; type: in vitro ADME
T1 sequence (P35503 29-534): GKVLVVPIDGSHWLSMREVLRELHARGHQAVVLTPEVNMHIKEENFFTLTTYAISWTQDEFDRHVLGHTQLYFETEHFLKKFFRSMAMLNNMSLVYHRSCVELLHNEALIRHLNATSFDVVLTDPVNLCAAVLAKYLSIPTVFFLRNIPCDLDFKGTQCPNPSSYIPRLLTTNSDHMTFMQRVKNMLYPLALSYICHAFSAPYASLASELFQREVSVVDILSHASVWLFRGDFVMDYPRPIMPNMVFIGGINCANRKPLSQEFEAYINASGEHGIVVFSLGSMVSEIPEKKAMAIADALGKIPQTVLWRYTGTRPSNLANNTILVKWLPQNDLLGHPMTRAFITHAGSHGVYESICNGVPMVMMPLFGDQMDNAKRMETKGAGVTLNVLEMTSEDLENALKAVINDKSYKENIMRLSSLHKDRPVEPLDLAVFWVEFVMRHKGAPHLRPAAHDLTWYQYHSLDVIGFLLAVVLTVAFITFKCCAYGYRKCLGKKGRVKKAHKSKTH

CYP2C19 [1] = molecular target: T2, CYP2C19 (Homo sapiens, UniProt P33261); assay: Cytochrome P450 inhibition; type: in vitro ADME
liver fat = details: patients with presumed MASH; cited from earlier work
UGT1A1 = molecular target: T3, UGT1A1 (Homo sapiens, UniProt P22309); assay: Phase 2 enzyme substrate assessment; type: in vitro ADME
T3 sequence (P22309 26-533): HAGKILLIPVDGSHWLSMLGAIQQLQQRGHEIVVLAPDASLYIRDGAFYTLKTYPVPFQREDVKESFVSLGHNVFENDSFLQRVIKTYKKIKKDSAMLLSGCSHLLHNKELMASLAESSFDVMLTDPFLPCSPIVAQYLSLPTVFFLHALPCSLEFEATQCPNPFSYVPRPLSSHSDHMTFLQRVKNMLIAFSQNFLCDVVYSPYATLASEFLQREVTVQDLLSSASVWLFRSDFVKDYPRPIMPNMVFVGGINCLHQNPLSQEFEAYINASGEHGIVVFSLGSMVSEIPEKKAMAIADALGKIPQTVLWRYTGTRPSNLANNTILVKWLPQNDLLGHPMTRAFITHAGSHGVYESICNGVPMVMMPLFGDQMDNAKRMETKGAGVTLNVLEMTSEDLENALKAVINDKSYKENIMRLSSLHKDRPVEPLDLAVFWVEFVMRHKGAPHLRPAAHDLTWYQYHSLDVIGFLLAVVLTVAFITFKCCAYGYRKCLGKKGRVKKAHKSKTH

CYP2C19 [2] = molecular target: T2, CYP2C19; assay: DDI victim study with fluvoxamine; type: in vivo; details: with strong CYP2C19 inhibitor fluvoxamine
[3] = [14C] metabolism and excretion study in cynomolgus monkeys; type: in vivo, cynomolgus monkey; details: for whole blood‐to‐plasma ratio of total radioactivity: based on AUC0‐last; for recovery of radioactivity: by 168 h postdose
In short: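 Male and female cynomolgus monkeys received one oral-gavage dose of 80 mg/kg (2 MBq/kg) [14C]-labelled test compound. Blood, urine and faeces were collected at set times up to 168 h for total radioactivity. Metabolites were profiled by high-resolution LC-MS with online fraction collection and offline counting. The blood:plasma ratio was based on AUC0-last.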

CYP2B6 = molecular target: T4, CYP2B6 (Homo sapiens, UniProt P20813); type: in vitro ADME
T4 sequence (P20813 1-491): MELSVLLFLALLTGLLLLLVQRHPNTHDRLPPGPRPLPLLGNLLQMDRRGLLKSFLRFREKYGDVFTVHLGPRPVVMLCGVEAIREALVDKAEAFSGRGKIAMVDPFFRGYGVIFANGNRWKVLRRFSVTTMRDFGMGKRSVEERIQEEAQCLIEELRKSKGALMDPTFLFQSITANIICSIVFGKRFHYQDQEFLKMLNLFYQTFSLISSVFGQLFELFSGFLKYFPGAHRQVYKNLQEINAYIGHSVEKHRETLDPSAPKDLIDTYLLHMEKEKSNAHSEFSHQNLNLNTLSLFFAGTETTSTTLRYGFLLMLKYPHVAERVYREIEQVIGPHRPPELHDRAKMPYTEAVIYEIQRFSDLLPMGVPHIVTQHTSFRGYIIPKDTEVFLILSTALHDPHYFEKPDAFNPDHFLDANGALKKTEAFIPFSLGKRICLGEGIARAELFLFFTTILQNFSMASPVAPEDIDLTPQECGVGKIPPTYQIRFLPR

BCRP = molecular target: T5, BCRP (Homo sapiens, UniProt Q9UNQ0); assay: DDI perpetrator study: rosuvastatin probe; type: in vivo; details: miricorilant 400 mg once daily as perpetrator
T5 sequence (Q9UNQ0 1-655): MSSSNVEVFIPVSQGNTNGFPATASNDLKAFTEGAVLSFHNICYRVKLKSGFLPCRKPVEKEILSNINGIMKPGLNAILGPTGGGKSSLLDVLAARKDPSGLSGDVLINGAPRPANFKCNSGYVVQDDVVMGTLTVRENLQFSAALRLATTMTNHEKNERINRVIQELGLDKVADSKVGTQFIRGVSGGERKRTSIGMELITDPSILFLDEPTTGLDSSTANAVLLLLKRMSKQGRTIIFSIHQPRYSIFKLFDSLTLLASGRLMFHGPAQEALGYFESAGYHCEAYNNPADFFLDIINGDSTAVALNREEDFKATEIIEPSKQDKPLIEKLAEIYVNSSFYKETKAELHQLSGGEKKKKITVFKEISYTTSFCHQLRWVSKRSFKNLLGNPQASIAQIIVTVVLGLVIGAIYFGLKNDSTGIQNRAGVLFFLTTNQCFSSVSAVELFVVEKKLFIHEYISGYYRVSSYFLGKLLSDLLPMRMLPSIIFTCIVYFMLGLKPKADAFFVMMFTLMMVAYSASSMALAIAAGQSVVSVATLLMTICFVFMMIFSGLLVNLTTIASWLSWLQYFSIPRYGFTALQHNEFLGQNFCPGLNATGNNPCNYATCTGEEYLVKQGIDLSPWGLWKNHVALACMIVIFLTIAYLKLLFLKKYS

[4] = [14C] ADME study in male albino CD1 mice; type: in vivo, mouse
In short: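 Male albino CD1 mice received one oral dose of 50 mg/kg (5 MBq/kg) [14C]-labelled test compound. Blood and plasma were counted for total radioactivity. Urine and faeces were collected for excretion balance, and plasma, urine and faeces were used for metabolite profiling.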

T2 sequence (P33261 whole entry): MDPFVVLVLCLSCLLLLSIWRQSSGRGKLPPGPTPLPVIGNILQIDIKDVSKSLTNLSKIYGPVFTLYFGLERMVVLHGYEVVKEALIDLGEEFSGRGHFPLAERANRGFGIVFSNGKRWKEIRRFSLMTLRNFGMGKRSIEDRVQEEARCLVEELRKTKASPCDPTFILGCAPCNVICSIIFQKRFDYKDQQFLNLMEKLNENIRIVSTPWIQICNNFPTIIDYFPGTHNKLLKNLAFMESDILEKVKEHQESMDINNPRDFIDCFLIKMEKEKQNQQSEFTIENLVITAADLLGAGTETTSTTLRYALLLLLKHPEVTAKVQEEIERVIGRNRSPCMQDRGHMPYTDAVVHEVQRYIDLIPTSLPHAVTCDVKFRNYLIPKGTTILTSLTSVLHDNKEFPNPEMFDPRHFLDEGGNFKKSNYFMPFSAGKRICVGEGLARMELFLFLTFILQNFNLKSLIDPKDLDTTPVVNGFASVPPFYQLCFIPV

O=c1[nH]c(=O)c(Cc2cccc(C(F)(F)F)c2)c([C@H]2CC[C@H](c3ccccc3)CC2)[nH]1 [miricorilant]
Substrate of UGT1A3 (UGT1A3): not a substrate
inhibition of CYP2C19 (CYP2C19 [1]): No inhibition
effect on liver fat (liver fat): rapid and substantial reduction of liver fat
Substrate of UGT1A1 (UGT1A1): not a substrate
clinical sensitivity as substrate of CYP2C19 (CYP2C19 [2]): moderately sensitive substrate
elimination in urine ([3]; female monkeys): 0.74 ± 0.11%
fecal elimination ([3]; female monkeys): 78.51 ± 8.77%
time at which plasma radioactivity was below the limit of detection ([3]; female monkeys): 96 h
whole blood‐to‐plasma ratio of total radioactivity ([3]; female monkeys): 0.66
recovery of radioactivity ([3]; female monkeys): 88.08 ± 4.03%
elimination in urine ([3]; male monkeys): 0.96 ± 0.08%
fecal elimination ([3]; male monkeys): 72.2 ± 11.20%
time at which plasma radioactivity was below the limit of detection ([3]; male monkeys): 144 h
whole blood‐to‐plasma ratio of total radioactivity ([3]; male monkeys): 0.75
recovery of radioactivity ([3]; male monkeys): 80.88 ± 11.60%
inhibition of CYP2B6 (CYP2B6): No inhibition
clinical inhibition of BCRP (BCRP): moderate inhibitor
recovery of radioactivity ([4]; by 24 h postdose): quantitative recovery
elimination of radioactivity in urine ([4]; single oral 50 mg/kg): 0.13% ± 0.04%
fecal elimination of radioactivity ([4]; single oral 50 mg/kg): 98.7% ± 2.48%
share of total radioactivity in plasma ([4]; single oral 50 mg/kg): 69%
